Results: ChEMBL document CHEMBL1136753, “Optimization of 2-phenylaminoimidazo[4,5-h]isoquinolin-9-ones: orally active inhibitors of lck kinase” (J Med Chem, 2003)

Assays:
[1] = molecular target: Tyrosine-protein kinase ITK/TSK (Homo sapiens, UniProt Q08881); assay: Inhibition of IL-2-inducible T-cell kinase (Itk kinase) was measured using DELFIA (dissociation enhanced lanthanide fluoroimmunoassay)
Method in brief: (§1)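 DELFIA tyrosine kinase assay on neutravidin-coated plates. Substrate is biotinylated poly-Glu₄-Tyr₁, with ATP at or below Km. Compounds are tested in 10-point dose response. After 45 min at room temperature, Eu-labelled anti-phosphotyrosine is added and time-resolved fluorescence is read (ex 360/em 620 nm). IC₅₀ is the mean of ≥2 determinations in duplicate.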

[2] = molecular target: Vascular endothelial growth factor receptor (Homo sapiens, UniProt P17948+P35916+P35968); assay: Inhibition of Vascular endothelial growth factor receptor; format: protein assay; method in brief: as §1
[3] = molecular target: AMP-activated protein kinase, AMPK; assay: Inhibition of AMP-activated Protein Kinase; format: protein-complex assay
Method in brief: (§2)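 Serine/threonine kinase panel run through the Dundee consortium with ATP at 100 µM. IC₅₀ values are reported.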

[4] = Inhibition of Platelet-derived growth factor receptor
Method in brief: (§3)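 DELFIA tyrosine kinase assay: enzyme at 0.8 nM final, biotin-poly-Glu₄-Tyr₁ substrate, 1 µM final ATP. Ten-point dilutions from 1 µg/mL final, 45 min at room temperature. Phosphotyrosine read by Eu-anti-phosphotyrosine time-resolved fluorescence. IC₅₀ is the mean of two or more determinations in duplicate.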

[5] = molecular target: Protein kinase C (PKC); assay: Inhibition of Protein kinase C; format: protein assay; method in brief: as §2
[6] = molecular target: Tyrosine-protein kinase ZAP-70 (Homo sapiens, UniProt P43403); assay: Inhibition of Zeta-chain (TCR) associated protein kinase 70 kDa (ZAP-70)
Method in brief: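 Kinase-panel IC50 with ATP at or below the Km of each listed kinase. Each value is the mean of two or more separate determinations, each in duplicate.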

[7] = molecular target: Insulin receptor (Homo sapiens, UniProt P06213); assay: Inhibition of Insulin receptor; method in brief: as §1
[8] = molecular target: Inhibitor of nuclear factor kappa-B kinase subunit beta (Homo sapiens, UniProt O14920); assay: Inhibition of IKK beta kinase; method in brief: as §2
[9] = Inhibition of Calcium/calmodulin-dependent protein kinase
[10] = molecular target: cAMP-dependent protein kinase (PKA) (Homo sapiens, UniProt P22694+P17612+P22612); assay: Inhibition of Protein kinase A (PKA); format: protein assay; method in brief: as §2
[11] = Inhibition of PHK phosphorylase kinase
[12] = molecular target: Tyrosine-protein kinase SYK (Homo sapiens, UniProt P43405); assay: Inhibition of Syk protein tyrosine kinase; method in brief: as §1
[13] = molecular target: Rho-associated protein kinase 2 (Homo sapiens, UniProt O75116); assay: Inhibition of Protein kinase ROCK2; method in brief: as §2
[14] = tested on: Jurkat; assay: Inhibition of Calcium release in jurkat cells; format: functional, cell-based; settings: Homo sapiens
Method in brief: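 Jurkat cells loaded with Fluo-3, washed in HBSS with 1 mM CaCl₂, 1 mM MgCl₂, 10 mM HEPES, 2 mM probenecid, 1% FBS, pH 7.4. Final 3 × 10⁵ cells/mL. Compound added for 15 min at room temperature, then anti-CD3 (clone X35, final 0.25 µg/mL). FLIPR fluorescence followed for 13 min. Peak minus baseline plotted against concentration gives EC₅₀. Mean of two or more experiments in duplicate ± SD.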

[15] = Inhibition of Insulin-like growth factor receptor; method in brief: as §3
[16] = molecular target: Tyrosine-protein kinase CSK (Homo sapiens) (UniProt P41240); assay: Inhibition of Csk tyrosine kinase; settings: concentration not given here; method in brief: as §3
[17] = molecular target: Inhibitor of nuclear factor kappa-B kinase subunit alpha (Homo sapiens, UniProt O15111); assay: Inhibition of IKK alpha kinase; method in brief: as §2
[18] = molecular target: Ribosomal protein S6 kinase (P70S6K) (Homo sapiens, UniProt P23443+Q9UBS0); assay: Inhibition of Ribosomal protein S6 kinase (P70S6K kinase); format: protein-complex assay; method in brief: as §2
[19] = molecular target: Serine/threonine-protein kinase Chk1 (Homo sapiens, UniProt O14757); assay: Inhibition of Serine/threonine-protein kinase Chk1
Method in brief: (§4)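 Run externally by the Dundee consortium kinase panel with 100 µM ATP. IC50 values in µM.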

[20] = species on record: Homo sapiens; assay: Inhibition of IL-2 production in human whole blood; format: functional
[21] = molecular target: Serine/threonine-protein kinase Sgk1 (Homo sapiens, UniProt O00141); assay: Inhibition of Serum/glucocorticoid regulated kinase; method in brief: as §2
[22] = molecular target: RAC-alpha serine/threonine-protein kinase (Homo sapiens, UniProt P31749); assay: Inhibition of Protein kinase B alpha; method in brief: as §2
[23] = molecular target: Proto-oncogene tyrosine-protein kinase Src (Homo sapiens, UniProt P12931); assay: Inhibition of Src protein tyrosine kinase; method in brief: as §1
[24] = molecular target: Cyclin-dependent kinase 4 (Homo sapiens, UniProt P11802); assay: Inhibition of Cyclin-dependent kinase 4; method in brief: as §2
[25] = molecular target: Casein kinase II (Homo sapiens, UniProt P19784+P67870+P68400); assay: Inhibition of Casein kinase II; format: protein-complex assay; method in brief: as §2
[26] = tissue or blood; format: functional, tissue-based; settings: Homo sapiens
[27] = molecular target: Hepatocyte growth factor receptor (Homo sapiens, UniProt P08581); assay: Inhibition of Hepatocyte growth factor receptor; format: cell-based; method in brief: as §1
[28] = molecular target: Glycogen synthase kinase-3 beta (Homo sapiens, UniProt P49841); assay: Inhibition of Glycogen synthase kinase-3 beta; method in brief: as §2
[29] = molecular target: 3-phosphoinositide-dependent protein kinase 1 (Homo sapiens, UniProt O15530); assay: Inhibition of Phospho-inositide dependent kinase 1 (PDK1); method in brief: as §2
[30] = molecular target: c-Jun N-terminal kinase, JNK (Homo sapiens, UniProt P45983+P53779+P45984); assay: Inhibition of c-Jun N-terminal kinase; format: protein assay; method in brief: as §2
[31] = molecular target: MAP kinase-activated protein kinase 2 (Homo sapiens, UniProt P49137); assay: Inhibition of MAP kinase-activated protein kinase 1b/MAP kinase-activated protein kinase 2; method in brief: as §2
[32] = molecular target: Cyclin-dependent kinase 2 (Homo sapiens, UniProt P24941); assay: Inhibition of Cyclin-dependent kinase 2; method in brief: as §2
[33] = molecular target: Mitogen-activated protein kinase; ERK1/ERK2 (Homo sapiens, UniProt P27361+P28482); assay: Inhibition of Mitogen-activated protein kinase; format: protein assay; method in brief: as §2
[34] = molecular target: Receptor tyrosine-protein kinase erbB-2 (Homo sapiens, UniProt P04626); assay: Inhibition of Protein kinase HER-2; method in brief: as §1
[35] = molecular target: Ribosomal protein S6 kinase alpha-5 (Homo sapiens, UniProt O75582); assay: Inhibition of MSK-1 kinase; method in brief: as §4
[36] = molecular target: Tyrosine-protein kinase Lyn (Homo sapiens, UniProt P07948); assay: Inhibition of Protein tyrosine kinase Lyn; method in brief: as §1
[37] = molecular target: MAP kinase-activated protein kinase 5 (Homo sapiens, UniProt Q8IW41); assay: Inhibition of Protein kinase PRAK; method in brief: as §4

Chain of Cyclin-dependent kinase 4 (P11802 whole entry): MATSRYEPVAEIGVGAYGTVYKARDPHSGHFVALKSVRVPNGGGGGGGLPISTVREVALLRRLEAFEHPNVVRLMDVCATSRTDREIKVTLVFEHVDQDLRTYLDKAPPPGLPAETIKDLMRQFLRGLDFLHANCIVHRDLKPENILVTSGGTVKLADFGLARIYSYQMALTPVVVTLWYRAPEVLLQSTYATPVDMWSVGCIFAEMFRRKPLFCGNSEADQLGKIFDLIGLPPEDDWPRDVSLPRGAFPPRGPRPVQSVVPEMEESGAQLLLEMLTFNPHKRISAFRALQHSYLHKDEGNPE
Chain of Tyrosine-protein kinase ITK/TSK (Q08881 whole entry): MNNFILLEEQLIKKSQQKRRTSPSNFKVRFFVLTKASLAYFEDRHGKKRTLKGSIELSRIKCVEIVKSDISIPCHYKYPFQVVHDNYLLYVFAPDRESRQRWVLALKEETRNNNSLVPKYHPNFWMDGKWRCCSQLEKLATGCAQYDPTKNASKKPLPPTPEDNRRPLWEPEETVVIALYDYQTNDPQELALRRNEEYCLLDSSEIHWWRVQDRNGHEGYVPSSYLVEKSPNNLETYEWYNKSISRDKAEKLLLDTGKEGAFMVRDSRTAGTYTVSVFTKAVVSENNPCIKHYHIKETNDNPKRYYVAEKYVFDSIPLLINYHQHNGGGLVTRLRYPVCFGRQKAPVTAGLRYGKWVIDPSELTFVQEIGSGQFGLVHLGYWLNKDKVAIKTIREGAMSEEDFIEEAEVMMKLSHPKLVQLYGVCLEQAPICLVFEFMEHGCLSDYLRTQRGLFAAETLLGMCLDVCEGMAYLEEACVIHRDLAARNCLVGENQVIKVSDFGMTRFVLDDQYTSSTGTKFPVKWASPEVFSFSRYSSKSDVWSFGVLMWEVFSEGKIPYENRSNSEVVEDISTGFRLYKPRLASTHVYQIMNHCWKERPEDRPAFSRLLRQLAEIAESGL
Chain of Inhibitor of nuclear factor kappa-B kinase subunit beta (O14920 whole entry): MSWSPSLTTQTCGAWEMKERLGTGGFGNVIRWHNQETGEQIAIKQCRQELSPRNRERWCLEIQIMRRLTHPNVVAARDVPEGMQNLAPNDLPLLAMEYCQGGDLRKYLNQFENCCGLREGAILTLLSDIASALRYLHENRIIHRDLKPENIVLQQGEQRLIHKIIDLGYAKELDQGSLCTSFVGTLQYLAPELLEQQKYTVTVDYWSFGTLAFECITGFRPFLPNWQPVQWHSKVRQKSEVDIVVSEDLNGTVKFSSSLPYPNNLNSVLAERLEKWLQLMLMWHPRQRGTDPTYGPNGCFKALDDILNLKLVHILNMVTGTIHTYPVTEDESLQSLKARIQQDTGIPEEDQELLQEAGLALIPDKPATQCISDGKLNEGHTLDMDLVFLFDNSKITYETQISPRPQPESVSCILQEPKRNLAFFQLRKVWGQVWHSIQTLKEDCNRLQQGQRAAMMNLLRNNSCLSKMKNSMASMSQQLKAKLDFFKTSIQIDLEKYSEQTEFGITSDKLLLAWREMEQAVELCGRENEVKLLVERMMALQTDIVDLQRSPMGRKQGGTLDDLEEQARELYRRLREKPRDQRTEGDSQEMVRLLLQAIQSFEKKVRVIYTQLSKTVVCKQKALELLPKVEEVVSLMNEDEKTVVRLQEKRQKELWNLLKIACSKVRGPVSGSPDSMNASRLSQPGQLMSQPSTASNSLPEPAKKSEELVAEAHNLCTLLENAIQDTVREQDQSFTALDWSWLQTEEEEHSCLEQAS
Chain of Insulin receptor (P06213 28-758 limits assumed): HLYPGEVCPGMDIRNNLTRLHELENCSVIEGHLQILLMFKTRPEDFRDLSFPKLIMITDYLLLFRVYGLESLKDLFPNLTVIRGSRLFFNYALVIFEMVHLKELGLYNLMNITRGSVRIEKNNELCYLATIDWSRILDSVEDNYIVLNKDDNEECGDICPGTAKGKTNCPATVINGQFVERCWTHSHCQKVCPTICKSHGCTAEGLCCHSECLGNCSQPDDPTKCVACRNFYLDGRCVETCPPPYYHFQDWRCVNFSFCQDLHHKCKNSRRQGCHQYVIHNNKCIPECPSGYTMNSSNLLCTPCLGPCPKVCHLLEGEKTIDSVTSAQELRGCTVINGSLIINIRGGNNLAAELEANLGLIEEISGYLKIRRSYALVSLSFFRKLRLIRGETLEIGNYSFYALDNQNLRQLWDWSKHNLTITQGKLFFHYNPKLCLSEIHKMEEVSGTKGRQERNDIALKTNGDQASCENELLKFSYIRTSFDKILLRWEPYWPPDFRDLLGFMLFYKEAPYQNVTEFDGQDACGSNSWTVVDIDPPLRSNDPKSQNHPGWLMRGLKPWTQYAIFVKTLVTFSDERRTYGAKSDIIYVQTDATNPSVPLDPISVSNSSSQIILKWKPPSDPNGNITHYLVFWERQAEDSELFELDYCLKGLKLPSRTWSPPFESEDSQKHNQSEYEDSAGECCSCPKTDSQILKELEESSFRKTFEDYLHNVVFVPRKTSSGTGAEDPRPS
Chain of Insulin receptor (P06213 763-1382 limits assumed): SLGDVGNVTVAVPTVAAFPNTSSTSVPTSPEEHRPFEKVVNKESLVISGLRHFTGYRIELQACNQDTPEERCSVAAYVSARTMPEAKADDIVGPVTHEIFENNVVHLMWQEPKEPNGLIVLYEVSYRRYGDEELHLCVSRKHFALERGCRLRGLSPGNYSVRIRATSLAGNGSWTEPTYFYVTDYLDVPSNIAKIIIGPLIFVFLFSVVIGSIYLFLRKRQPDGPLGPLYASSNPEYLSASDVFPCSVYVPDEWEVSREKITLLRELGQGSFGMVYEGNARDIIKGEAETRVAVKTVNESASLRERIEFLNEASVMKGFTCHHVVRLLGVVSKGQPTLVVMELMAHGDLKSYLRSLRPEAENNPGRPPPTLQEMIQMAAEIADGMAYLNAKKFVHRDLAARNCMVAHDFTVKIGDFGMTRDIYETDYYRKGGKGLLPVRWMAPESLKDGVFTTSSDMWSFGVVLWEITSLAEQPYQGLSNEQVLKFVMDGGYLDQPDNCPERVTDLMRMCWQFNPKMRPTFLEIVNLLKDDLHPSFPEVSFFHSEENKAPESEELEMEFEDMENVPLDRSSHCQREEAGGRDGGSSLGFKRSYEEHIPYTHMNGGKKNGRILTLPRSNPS
Chain of 3-phosphoinositide-dependent protein kinase 1 (O15530 whole entry): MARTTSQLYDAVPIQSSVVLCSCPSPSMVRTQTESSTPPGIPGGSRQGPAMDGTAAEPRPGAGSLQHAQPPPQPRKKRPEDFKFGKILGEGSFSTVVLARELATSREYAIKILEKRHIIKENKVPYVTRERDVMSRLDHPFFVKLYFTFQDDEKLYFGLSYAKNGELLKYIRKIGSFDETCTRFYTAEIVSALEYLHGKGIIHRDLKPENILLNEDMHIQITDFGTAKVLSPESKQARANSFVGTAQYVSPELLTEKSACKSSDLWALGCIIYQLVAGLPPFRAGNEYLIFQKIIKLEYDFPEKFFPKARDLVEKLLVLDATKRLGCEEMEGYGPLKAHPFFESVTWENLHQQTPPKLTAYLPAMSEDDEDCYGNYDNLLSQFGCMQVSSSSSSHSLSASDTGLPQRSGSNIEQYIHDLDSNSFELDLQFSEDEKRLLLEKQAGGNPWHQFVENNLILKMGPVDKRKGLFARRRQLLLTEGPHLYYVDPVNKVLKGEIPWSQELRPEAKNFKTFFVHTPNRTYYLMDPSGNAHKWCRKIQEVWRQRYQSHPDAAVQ
Chain of Casein kinase II (P67870 whole entry): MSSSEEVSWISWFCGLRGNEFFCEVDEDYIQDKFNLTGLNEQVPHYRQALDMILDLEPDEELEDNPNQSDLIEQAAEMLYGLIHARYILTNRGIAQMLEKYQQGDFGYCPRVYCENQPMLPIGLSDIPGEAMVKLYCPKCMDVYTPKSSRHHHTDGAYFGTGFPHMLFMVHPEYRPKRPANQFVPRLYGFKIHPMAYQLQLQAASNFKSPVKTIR
Chain of Casein kinase II (P68400 whole entry): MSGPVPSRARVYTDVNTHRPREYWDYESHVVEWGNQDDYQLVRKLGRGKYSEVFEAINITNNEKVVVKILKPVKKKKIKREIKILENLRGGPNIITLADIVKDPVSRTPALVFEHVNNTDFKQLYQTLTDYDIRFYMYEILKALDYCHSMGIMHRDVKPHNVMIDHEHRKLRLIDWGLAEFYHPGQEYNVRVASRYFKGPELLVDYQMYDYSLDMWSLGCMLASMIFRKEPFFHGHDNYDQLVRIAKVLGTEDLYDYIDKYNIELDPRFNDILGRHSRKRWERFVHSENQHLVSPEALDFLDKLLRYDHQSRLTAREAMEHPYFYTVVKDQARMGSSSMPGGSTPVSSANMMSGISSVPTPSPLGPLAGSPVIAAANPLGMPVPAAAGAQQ
Chain of Casein kinase II (P19784 whole entry): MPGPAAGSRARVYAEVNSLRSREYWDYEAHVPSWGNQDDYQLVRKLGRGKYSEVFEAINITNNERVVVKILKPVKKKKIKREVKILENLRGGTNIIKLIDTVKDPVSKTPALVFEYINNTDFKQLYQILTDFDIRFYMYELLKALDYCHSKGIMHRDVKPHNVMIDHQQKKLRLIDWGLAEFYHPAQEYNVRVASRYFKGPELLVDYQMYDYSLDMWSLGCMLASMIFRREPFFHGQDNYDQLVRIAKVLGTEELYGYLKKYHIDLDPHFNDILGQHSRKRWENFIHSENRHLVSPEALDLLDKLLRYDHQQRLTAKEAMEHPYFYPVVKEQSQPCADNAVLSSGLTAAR
Chain of Glycogen synthase kinase-3 beta (P49841 whole entry): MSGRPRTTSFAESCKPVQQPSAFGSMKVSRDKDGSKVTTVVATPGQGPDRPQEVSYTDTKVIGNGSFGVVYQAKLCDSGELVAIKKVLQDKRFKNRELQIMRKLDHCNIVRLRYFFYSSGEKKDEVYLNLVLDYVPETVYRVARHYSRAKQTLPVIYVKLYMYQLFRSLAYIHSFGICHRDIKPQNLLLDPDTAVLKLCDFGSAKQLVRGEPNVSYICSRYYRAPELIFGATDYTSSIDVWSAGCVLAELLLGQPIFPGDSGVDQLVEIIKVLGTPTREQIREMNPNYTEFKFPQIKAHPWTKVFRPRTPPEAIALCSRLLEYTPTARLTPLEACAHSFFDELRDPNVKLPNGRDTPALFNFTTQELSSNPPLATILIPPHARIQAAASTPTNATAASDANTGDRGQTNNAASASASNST

CCN(CC)C/C=C/c1nc(O)c2c(ccc3nc(Nc4c(Cl)cccc4Cl)n(C)c32)c1C
IC50 [1]: > 10000 nM | IC50 [2]: > 100000 nM | IC50 [3]: > 1000 nM | IC50 [4]: 8 nM | IC50 [5]: > 300000 nM | IC50 [6]: 400 nM | IC50 [7]: > 100000 nM | IC50 [8]: 50000 nM | IC50 [9]: > 100000 nM | IC50 [10]: > 100000 nM | IC50 [11]: > 1000 nM | IC50 [12]: > 40000 nM | IC50 [13]: > 1000 nM | EC50 [14]: 7 nM | IC50 [15]: > 100000 nM | inhibition [16]: 87% | IC50 [17]: 50000 nM | IC50 [18]: > 1000 nM | IC50 [19]: > 1000 nM | EC50 [20]: 1800 nM | IC50 [21]: > 1000 nM | IC50 [22]: > 1000 nM | IC50 [23]: 0.2 nM | IC50 [24]: > 100000 nM | IC50 [25]: > 1000 nM | EC50 [26]: 130 nM | IC50 [27]: > 100000 nM | IC50 [28]: > 1000 nM | IC50 [29]: > 1000 nM | IC50 [30]: > 1000 nM | IC50 [31]: > 1000 nM | IC50 [32]: > 1000 nM | IC50 [33]: > 30000 nM | IC50 [34]: > 10000 nM | IC50 [35]: > 1000 nM | IC50 [36]: 2 nM | IC50 [37]: > 1000 nM
